Results published in ChEMBL document CHEMBL4665656, “Toxicity, bioactivity, release of HS in vivo and pharmaco-kinetics of HS-donors with thiophosphamide structure” (Eur J Med Chem, 2019).
Activity calls are given as the source filed them. No cut-off for these calls is given here.

Columns and labels:
[1] = Solubility of compound in water; format: physicochemical; details: buffer
[2] = Kinetic Solubility of compound; format: physicochemical
[3] = Retention time of compound in PBS by LC-MS analysis; format: physicochemical; details: buffer
Method in brief: (§1)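 Compound incubated in PBS pH 7.4 or in serum, sampled every 12 h over 36 h, and analysed by LC-MS for parent and product peaks.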

[4] = Retention time of compound in serum by LC-MS analysis; format: physicochemical, cell-free; method in brief: as §1
[5] = Induction of H2S generation assessed as Cmax Induction of H2S generation assessed as Cmax at 150 uM incubated at 37 degC and pH 7.4 by fluorescence spectrophotometry; format: functional
Method in brief: (§2)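 Donor at 150 µM final, mixed with 200 µM sulfonyl-azide fluorescent probe in buffer/acetonitrile (1:9) at set pH. Cuvette held in a water bath at 22 °C or 37 °C, with fluorescence read three times at intervals. H2S was quantified from a Na2S standard curve (0–200 µM, probe 200 µM).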

[6] = Induction of H2S generation assessed as Cmax Induction of H2S generation assessed as Cmax at 150 uM incubated at 37 degC and pH 8 by fluorescence spectrophotometry; format: functional; method in brief: as §2
[7] = Induction of H2S generation assessed as Cmax at 150 uM incubated at 22 degC and pH 5 by fluorescence spectrophotometry; format: functional; method in brief: as §2
[8] = Drug metabolism in Wistar rat heart homogenate assessed as metabolite formation incubated for 36 hrs by LC-MS; format: ADME, tissue-based; details: tissue homogenate
[9] = Drug metabolism in Wistar rat kidney homogenate assessed as metabolite formation incubated for 36 hrs by LC-MS; format: ADME, tissue-based; details: tissue homogenate
[10] = Toxicity in Wistar rat assessed as effect on WBC level at 0.01 mmol/kg, ip, administered daily for 14 days (reference value: 5.82 10^9/L); details: in vivo, 336 h, time 14 day
[11] = Toxicity in Wistar rat assessed as effect on platelet level at 0.01 mmol/kg, ip, administered daily for 14 days (reference value: 8.57 10^9/L); details: in vivo, 336 h, time 14 day
[12] = Toxicity in zebra fish assessed as decrease in survival rate at <=20 uM measured after 120 hpf by microscopic analysis relative control; design: species or system Danio rerio; details: zebrafish
Method in brief: (§3)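 Wild-type AB zebrafish embryos were checked at 4 hpf, and normally developed ones were used. There were 100 embryos per group, split into three replicates, one per well in 200 µL solution under sealing film. Mortality was recorded at 24–168 hpf. Vehicle control was DMF diluted 1:1000. Values are mean ±SD of three independent experiments.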

[13] = Toxicity in zebrafish embryos assessed as embryo malformation rate at 1 to 20 uM measured after 96 hpf relative to control; design: species or system Danio rerio; details: in vivo
H9c2 [14] = test: Cardioprotective activity against H2O2- induced toxicity in rat H9c2 cells assessed as increase in survival rate at 50 uM incubated for 8 hrs co-treated with 400 uM H2O2 measured after 24 hrs by MTT assay relative to control; format: functional
Method in brief: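 H9c2 cardiomyocytes injured with H2O2 (50, 200 or 400 µM) for 8 h together with compound (10–100 µM). Survival rate measured against the H2O2 model group. Six independent experiments, mean ± sd.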

[15] = Toxicity in Wistar rat assessed as effect on RBC level at 0.01 mmol/kg, ip, administered daily for 14 days (reference value: […]); details: in vivo, 336 h, time 14 day
[16] = Toxicity in zebra fish assessed as survival rate at 0.5 uM measured after 120 hpf by microscopic analysis; design: species or system Danio rerio; details: zebrafish; method in brief: as §3
RAW264.7 [17] = test: Anti-inflammatory activity in mouse RAW264.7 cells assessed as inhibition of LPS-induced NO production preincubated for 4 hr followed by LPS addition and measured after 24 hrs relative to control; format: functional, cell-based; details: dose 100.0 µM, time 28.0 hrs
Method in brief: (§4)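 RAW264.7 cells exposed to LPS 1 µg/mL with compound (20 and 100 µM) for 24 h. Nitrite in medium measured by Griess reagent, […], against a sodium nitrite standard curve (0–100 µM). Four parallel groups, mean ± SD.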

[18] = Cytotoxicity against rat H9C2 cells assessed as cell viability at 100 uM measured after 24 hrs by MTT assay; format: cell-based; details: read-out: Activity
[19] = Induction of H2S generation assessed as half life at 150 uM incubated at 22 degC and pH 7.4 by fluorescence spectrophotometry; format: functional; method in brief: as §2
[20] = Induction of H2S generation assessed as half life at 150 uM incubated at 37 degC and pH 5 by fluorescence spectrophotometry; format: functional; method in brief: as §2
[21] = Induction of H2S generation assessed as half life at 150 uM incubated at 37 degC and pH 7.4 by fluorescence spectrophotometry; format: functional; method in brief: as §2
RAW264.7 [22] = test: Anti-inflammatory activity in mouse RAW264.7 cells assessed as inhibition of LPS-induced NO production at 100 uM preincubated for 4 hr followed by LPS addition and measured after 24 hrs relative to control; format: functional; method in brief: as §4
RAW264.7 [23] = test: Anti-inflammatory activity in mouse RAW264.7 cells assessed as inhibition of LPS-induced IL-10 production at 20 uM preincubated for 4 hr followed by LPS addition and measured after 24 hrs; format: functional, cell-based
Method in brief: (§5)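 RAW264.7 cells given LPS 1 µg/mL with compound for 24 h, then lysed in RIPA and centrifuged. Protein was set to 0.1 mg/mL by BCA and mouse cytokine levels measured by sandwich ELISA kit. Four parallel groups, mean ± SD.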

RAW264.7 [24] = test: Anti-inflammatory activity in mouse RAW264.7 cells assessed as inhibition of LPS-induced TNFalpha production at 20 uM preincubated for 4 hr followed by LPS addition and measured after 24 hrs relative to control; format: functional, cell-based; method in brief: as §5
H9c2 [25] = test: Cardioprotective activity against H2O2- induced toxicity in rat H9c2 cells assessed as decrease in MDA level at 10 to 100 uM pretreated with H202 for 8 hrs followed by compound addition measured after 24 hrs; format: functional, cell-based; details: dose microM 10-100, time 8.0 hrs
H9c2 [26] = test: Cytoprotective activity against H2O2-induced toxicity in rat H9c2 cells assessed as increase in SOD level at 10 to 100 uM pretreated with H202 for 8 hrs followed by compound addition measured after 24 hrs; format: functional, cell-based; details: dose microM 10-100, time 8.0 hrs
[27] = Toxicity in zebrafish embryos assessed as embryo malformation rate at 20 uM measured after 96 hpf relative to control; design: species or system Danio rerio; details: in vivo

Row | Compound | Retention_time [4] | Cmax [5] | Cmax [6] | Cmax [7] | Activity [10] | Activity [11] | Activity [12] | Activity [15] | Activity [16] | Activity (RAW264.7 [17]) | viability at 24 h, 100 µM [18] | T1/2 [19] | T1/2 [20] | T1/2 [21] | other results
1 | S=P1(c2ccccc2)NCCCO1 (stereo unspecified) | 9.647 min | 26.5 µM | 35.1 µM | 24.9 µM | 3.23 10^9/L | 628 10^9/L | 50% | 8.42 10^12/L | Non-Toxic | Dose-dependent effect | > 90% | 36.8 min | 36.6 min | 35.7 min | solubility [1]: Insoluble; Kinetic_solubility [2]: Soluble; Retention_time [3]: 9.649 min; Drug metabolism [8]: Metabolite_Detected; Drug metabolism [9]: Metabolite_Detected; Activity [13]: 2%; Activity (H9c2 [14]): 5.1%
2 | O=C([O-])[C@H](Cc1cc2ccccc2[nH]1)NP([O-])(=S)c1ccccc1.[Li+].[Li+] (stereo partly specified) | 8.06 min | 124 µM | 124 µM | 117 µM | 4.01 10^9/L | 530 10^9/L | 50% | 5.98 10^12/L | Non-Toxic | Dose-dependent effect | > 90% | 6.97 min | 2.9 min | 3.07 min | inhibition at 100 µM (RAW264.7 [22]): 50%; Activity (RAW264.7 [23]): Active; Activity (RAW264.7 [24]): Active; Activity (H9c2 [25]): Active; Activity (H9c2 [26]): Active; Activity [27]: 5%
